Results: ChEMBL document CHEMBL1143742, “An antifungal agent inhibits an aminoacyl-tRNA synthetase by trapping tRNA in the editing site” (Science, 2007)
≈ marks a conversion by molar mass, not a printed value. Calls of active or inactive are those of the source. No cut-off for these calls is given here.

What was measured:
[1] = test system: Saccharomyces cerevisiae; test: Antimicrobial activity against Saccharomyces cerevisiae in synthetic defined media without leucine; type: functional
[2] = target: T1, Leucine--tRNA ligase, cytoplasmic (Saccharomyces cerevisiae S288c, UniProt P26637); test: Inhibition of Saccharomyces cerevisiae cytoplasmic leucyl-tRNA synthetase assessed as tRNA amino-acylation
T1 sequence (P26637 whole entry): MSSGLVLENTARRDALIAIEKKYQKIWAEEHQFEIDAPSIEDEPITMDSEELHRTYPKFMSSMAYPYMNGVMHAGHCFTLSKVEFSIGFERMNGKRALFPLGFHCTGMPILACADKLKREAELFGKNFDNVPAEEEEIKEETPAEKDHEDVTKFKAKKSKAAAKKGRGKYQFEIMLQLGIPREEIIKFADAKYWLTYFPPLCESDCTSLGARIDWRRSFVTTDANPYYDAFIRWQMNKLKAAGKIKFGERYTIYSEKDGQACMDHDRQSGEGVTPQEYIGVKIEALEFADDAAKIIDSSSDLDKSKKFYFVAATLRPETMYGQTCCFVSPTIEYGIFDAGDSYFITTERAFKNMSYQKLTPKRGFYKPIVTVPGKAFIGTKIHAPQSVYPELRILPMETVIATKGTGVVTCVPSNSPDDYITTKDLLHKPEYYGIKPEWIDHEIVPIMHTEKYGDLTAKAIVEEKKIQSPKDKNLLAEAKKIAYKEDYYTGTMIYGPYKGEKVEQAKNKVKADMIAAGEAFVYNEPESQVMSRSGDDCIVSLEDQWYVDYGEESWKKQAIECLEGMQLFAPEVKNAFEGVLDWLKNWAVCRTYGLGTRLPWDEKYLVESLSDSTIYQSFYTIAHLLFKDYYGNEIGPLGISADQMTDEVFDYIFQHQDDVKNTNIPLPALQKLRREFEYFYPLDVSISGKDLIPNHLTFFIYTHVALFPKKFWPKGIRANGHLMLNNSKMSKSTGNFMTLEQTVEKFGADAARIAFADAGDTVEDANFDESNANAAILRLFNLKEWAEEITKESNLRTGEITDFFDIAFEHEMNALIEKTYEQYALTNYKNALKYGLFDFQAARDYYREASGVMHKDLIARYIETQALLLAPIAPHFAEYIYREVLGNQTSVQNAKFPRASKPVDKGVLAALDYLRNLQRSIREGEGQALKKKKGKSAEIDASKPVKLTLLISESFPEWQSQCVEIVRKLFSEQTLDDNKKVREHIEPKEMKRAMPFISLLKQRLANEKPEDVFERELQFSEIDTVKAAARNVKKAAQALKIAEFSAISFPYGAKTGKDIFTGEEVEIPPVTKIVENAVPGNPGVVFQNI
Outline: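 Recombinant N-terminal His6-tagged yeast Cdc60p (2 nM) in 50 mM HEPES-KOH pH 8.0, 30 mM MgCl2, 30 mM KCl, 0.02% BSA, 1 mM DTT, 20 µM [14C]leucine, 0.2 mg/mL brewer's yeast tRNA at 30°C. Enzyme preincubated 20 min with compound, tRNA and leucine; started with 4 mM ATP. Timed aliquots TCA-precipitated on nitrocellulose filters and counted by scintillation; triplicates.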

[3] = Antifungal activity against Rhizopus microsporus ATCC 66276; type: functional
[4] = test system: Alternaria alternata; test: Antifungal activity against Alternaria alternata ATCC 6663; type: functional
[5] = test system: Penicillium chrysogenum; test: Antifungal activity against Penicillium chrysogenum ATCC 10108; type: functional
[6] = test system: Cladosporium cladosporioides; test: Antifungal activity against Cladosporium cladosporioides ATCC 16022; type: functional
[7] = test system: Saccharomyces cerevisiae; test: Inhibition of protein synthesis in Saccharomyces cerevisiae S288C after 15 mins; type: functional, organism-based
Outline: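 Mid-log S. cerevisiae S288C in SDM lacking leucine, given 0.25 µCi [14C]leucine plus compound over a range of concentrations. 15 min at 30 °C, then cold 10% TCA for 15 min at 4 °C. Precipitate filtered, washed with 5% TCA and scintillation-counted. Percent incorporation relative to untreated cells. Run twice and averaged.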

[8] = target: T1, Leucine--tRNA ligase, cytoplasmic; test: Inhibition of Saccharomyces cerevisiae cytoplasmic leucyl-tRNA synthetase after 2 mins
Outline: (§1)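 His6-tagged yeast Cdc60p (LeuRS) expressed in E. coli Rosetta 2(DE3), used at 2 nM. Buffer 50 mM HEPES-KOH pH 8.0, 30 mM MgCl2, 30 mM KCl, 20 µM [14C]leucine, 0.2 mg/mL brewer's yeast tRNA, 0.02% BSA, 1 mM DTT, 30 °C. TCA-precipitated Leu-tRNA counted. Ki from Lineweaver-Burk y-intercepts replotted against inhibitor.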

[9] = target: T1, Leucine--tRNA ligase, cytoplasmic; test: Inhibition of Saccharomyces cerevisiae cytoplasmic leucyl-tRNA synthetase after 20 mins; outline: as §1
[10] = test system: Saccharomyces cerevisiae; test: Antimicrobial activity against Saccharomyces cerevisiae ATCC 201388; type: functional
[11] = test system: Candida albicans; test: Antifungal activity against Candida albicans ATCC 90028; type: functional
[12] = test system: Nakaseomyces glabratus; test: Antifungal activity against Candida glabrata ATCC 90030; type: functional
[13] = test system: Pichia kudriavzevii; test: Antifungal activity against Candida krusei ATCC 44507; type: functional
[14] = test system: Candida tropicalis; test: Antifungal activity against Candida tropicalis ATCC 13803; type: functional
[15] = test system: Cryptococcus neoformans; test: Antifungal activity against Cryptococcus neoformans F285; type: functional
[16] = test system: Malassezia furfur; test: Antifungal activity against Malassezia furfur ATCC 44344; type: functional
[17] = test system: Malassezia pachydermatis; test: Antifungal activity against Malassezia pachydermatis ATCC 96746; type: functional
[18] = test system: Aspergillus fumigatus; test: Antifungal activity against Aspergillus fumigatus ATCC 13073; type: functional
[19] = test system: Fusarium solani; test: Antifungal activity against Fusarium solani ATCC 36031; type: functional
[20] = test system: Trichophyton rubrum; test: Antifungal activity against Trichophyton rubrum ATCC 18759; type: functional
[21] = test system: Trichophyton benhamiae; test: Antifungal activity against Trichophyton mentagrophytes ATCC 28185; type: functional, Arthroderma benhamiae
[22] = test system: Epidermophyton floccosum; test: Antifungal activity against Epidermophyton floccosum ATCC 525066; type: functional
[23] = test system: Microsporum audouinii; test: Antifungal activity against Microsporum audouinii ATCC 42558; type: functional
[24] = test system: Nannizzia gypsea; test: Antifungal activity against Microsporum gypseum ATCC 24103; type: functional
[25] = test system: Saccharomyces cerevisiae; test: Antimicrobial activity against AN2690-resistant Saccharomyces cerevisiae ANA320 with CDC60 N415D mutation; type: functional
[26] = test system: Saccharomyces cerevisiae; test: Antimicrobial activity against AN2690-resistant Saccharomyces cerevisiae ANA321 with CDC60 R316I mutation; type: functional
[27] = test system: Saccharomyces cerevisiae; test: Antimicrobial activity against AN2690-resistant Saccharomyces cerevisiae ANA322 with CDC60 C326F mutation; type: functional
[28] = test system: Saccharomyces cerevisiae; test: Antimicrobial activity against AN2690-resistant Saccharomyces cerevisiae ANA323 with CDC60 G405V mutation; type: functional
[29] = test system: Saccharomyces cerevisiae; test: Antimicrobial activity against AN2690-resistant Saccharomyces cerevisiae ANA324 with CDC60 C326R mutation; type: functional
[30] = test system: Saccharomyces cerevisiae; test: Antimicrobial activity against AN2690-resistant Saccharomyces cerevisiae ANA326 with CDC60 L315V mutation; type: functional
[31] = test system: Saccharomyces cerevisiae; test: Antimicrobial activity against AN2690-resistant Saccharomyces cerevisiae ANA327 with CDC60 T314M mutation; type: functional
[32] = test system: Saccharomyces cerevisiae; test: Antimicrobial activity against AN2690-resistant Saccharomyces cerevisiae ANA358 with CDC60 S416L mutation; type: functional
[33] = test system: Saccharomyces cerevisiae; test: Antimicrobial activity against AN2690-resistant Saccharomyces cerevisiae ANA360 with CDC60 T319I mutation; type: functional
[34] = target: T1, Leucine--tRNA ligase, cytoplasmic; test: Binding affinity to Saccharomyces cerevisiae cytoplasmic leucyl-tRNA synthetase in presence of AMP
Outline: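 Equilibrium dialysis across a 5 kDa membrane in 50 mM HEPES-KOH pH 8.0, 30 mM MgCl2, 30 mM KCl. Both sides counted in triplicate by scintillation, bound = side B minus side A. Kd from Scatchard plot.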

C[C@@H]1C[C@@H]([C@H](O)CC2CC(=O)NC(=O)C2)C(=O)[C@@H](C)C1 [CYCLOHEXIMIDE] gave an MIC [1] of 0.5 µg/mL (≈ 1.78 µM).

OB1OCCc2cc(F)ccc21 showed an IC50 [2] of 96 µM.

For OB(O)c1ccc(F)cc1, the IC50 [2] was > 100 µM.

With COCc1cc(F)ccc1B(O)O the IC50 [2] was > 100 µM.

With OC1OCc2cc(F)ccc21 (stereo not drawn) the IC50 [2] was > 100 µM.

C/C=C/C/C=C/CCC(=O)[C@H]1O[C@H]1C(N)=O [CERULENIN] showed an MIC [1] of 0.5 µg/mL (≈ 2.24 µM).

C[C@@H]1[C@H](O)[C@@H](C)/C=C/C=C/C=C/C=C/C=C/C=C/C=C/[C@H](O[C@@H]2O[C@H](C)[C@@H](O)[C@H](N)[C@@H]2O)C[C@@H]2O[C@](O)(C[C@@H](O)C[C@@H](O)[C@H](O)CC[C@@H](O)C[C@@H](O)CC(=O)O[C@H]1C)C[C@H](O)[C@H]2C(=O)O [AMPHOTERICIN B] showed an MIC [1] of 1 µg/mL (≈ 1.08 µM).

In the case of OB1OCc2cc(F)ccc21 [TAVABOROLE], the MIC [3] is reported as 2 µg/mL (≈ 13.2 µM), the MIC [4] is reported as 0.5 µg/mL (≈ 3.29 µM) and the MIC [5] is reported as 2 µg/mL (≈ 13.2 µM). The MIC [6] was 0.5 µg/mL (≈ 3.29 µM), the Activity [7] was “Active” and the Ki [8] was 31.4 µM. For the same compound, the Ki [9] was 1.85 µM, the IC50 [2] was 2.1 µM and the MIC [10] was 0.125 µg/mL (≈ 0.823 µM). The MIC [11] was 0.5 µg/mL (≈ 3.29 µM), the MIC [12] was ≤ 0.125 µg/mL and the MIC [13] was 1 µg/mL (≈ 6.58 µM). It also gave an MIC [14] of 0.25 µg/mL (≈ 1.65 µM), an MIC [15] of 0.25 µg/mL (≈ 1.65 µM) and an MIC [16] of 1 µg/mL (≈ 6.58 µM). For the same compound, the MIC [17] was 1 µg/mL (≈ 6.58 µM), the MIC [18] was 0.25 µg/mL (≈ 1.65 µM) and the MIC [19] was 2 µg/mL (≈ 13.2 µM). It also gave an MIC [20] of 2 µg/mL (≈ 13.2 µM), an MIC [21] of 2 µg/mL (≈ 13.2 µM) and an MIC [22] of 1 µg/mL (≈ 6.58 µM). It also gave an MIC [23] of 2 µg/mL (≈ 13.2 µM), an MIC [24] of 2 µg/mL (≈ 13.2 µM) and an MIC [25] of 4 µg/mL (≈ 26.3 µM). It also gave an MIC [26] of 16 µg/mL (≈ 105 µM), an MIC [27] of 16 µg/mL (≈ 105 µM) and an MIC [28] of 16 µg/mL (≈ 105 µM). The MIC [29] was 16 µg/mL (≈ 105 µM), the MIC [30] was 16 µg/mL (≈ 105 µM) and the MIC [31] was 32 µg/mL (≈ 211 µM). The MIC [32] was 32 µg/mL (≈ 211 µM), the MIC [33] was 32 µg/mL (≈ 211 µM) and the MIC [1] was 0.06 µg/mL (≈ 0.395 µM). It also gave a Kd [34] of 20.8 µM.

For O=C1OCc2cc(F)ccc21, the IC50 [2] was > 100 µM.

In the case of Cc1cc(F)ccc1B(O)O, the IC50 [2] is reported as > 100 µM.
